# How the values were obtained:
# Rattus norvegicus [1] = experiment: Antiinflammatory activity in fasted male rat assessed as decrease in carrageenan-induced pleural fluid at 10 mg/kg, po after 5 hrs by Evans blue carrageenan pleural effusion assay relative to control; format: functional
# Procedure, shortened: (§1)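 Evans blue carrageenan pleural effusion assay, run by sequential analysis. Screened first at 316 mg/kg orally alongside acetylsalicylic acid at the same dose; active agents were retested in 6 rats at one or two doses against phenylbutazone. Given by gavage (10 mL/kg) in water with 0.5% Tween 80. Pleural fluid measured in mL ± SD; % decrease taken versus vehicle control.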
# Rattus norvegicus [2] = experiment: Antiinflammatory activity in fasted male rat assessed as decrease in carrageenan-induced pleural fluid at 50 mg/kg, po after 5 hrs by Evans blue carrageenan pleural effusion assay relative to control; format: functional; procedure, shortened: as §1
# Rattus norvegicus [3] = experiment: Antiinflammatory activity in fasted male rat assessed as decrease in carrageenan-induced pleural fluid at 100 mg/kg, po after 5 hrs by Evans blue carrageenan pleural effusion assay relative to control; format: functional; procedure, shortened: as §1
# Rattus norvegicus [4] = experiment: Antiinflammatory activity in fasted male rat assessed as decrease in carrageenan-induced pleural fluid at 316 mg/kg, po after 5 hrs by Evans blue carrageenan pleural effusion assay relative to control; format: functional; procedure, shortened: as §1
# Liver microsome = experiment: Drug metabolism in rat liver microsomes assessed as recovery as total extract radioactivity by TLC; format: ADME
# Procedure, shortened: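 14C-labeled substrate (10 mg) was sonicated into 30 mL of 0.1 M Na+/K+ phosphate buffer, pH 7.4. The mixture was extracted with three portions of ether, extract radioactivity recovery was determined, and TLC was run immediately (acetone/CHCl3 2:98).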
# Rattus norvegicus [5] = experiment: Antiinflammatory activity in fasted male rat assessed as decrease in carrageenan-induced pleural fluid at 0.8 mg/kg, po after 5 hrs by Evans blue carrageenan pleural effusion assay relative to control; format: functional; settings: for inhibition in vivo at 0.8 mg/kg: Rattus norvegicus, Pleural fluid, po, 5 h; procedure, shortened: as §1
# Rattus norvegicus [6] = experiment: Antiinflammatory activity in fasted male rat assessed as decrease in carrageenan-induced pleural fluid at 4 mg/kg, po after 5 hrs by Evans blue carrageenan pleural effusion assay relative to control; format: functional; settings: for inhibition in vivo at 4 mg/kg: Rattus norvegicus, Pleural fluid, po, 5 h; procedure, shortened: as §1
# Rattus norvegicus [7] = experiment: Antiinflammatory activity against adjuvant-induced arthritis in Lewis Wistar rat assessed as change in 11 day edema volume in adjuvant uninjected foot at 0.03 mg/kg, po treated once daily on days 18 to 22 and […]; format: functional
# Procedure, shortened: (§2)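 Therapeutic regimen in the adjuvant-induced arthritic rat model: compound given once daily on days 18-22 and 25-28. Dosed by gavage (10 mL/kg) as a solution or suspension in water containing 0.5% Tween 80. Groups of 8 rats (one group of 7), with vehicle-dosed negative and positive controls. Injected- and uninjected-foot edema (mL ± SD) and body-weight change (g ± SD) recorded over 11 days; p < 0.05 flagged.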
# Rattus norvegicus [8] = experiment: Antiinflammatory activity against adjuvant-induced arthritis in Lewis Wistar rat assessed as change in 11 day edema volume in adjuvant uninjected foot at 0.316 mg/kg, po treated once daily on days 18 to 22 and […]; format: functional; procedure, shortened: as §2
# Rattus norvegicus [9] = experiment: Antiinflammatory activity against adjuvant-induced arthritis in Lewis Wistar rat assessed as change in 11 day edema volume in adjuvant uninjected foot at 3.16 mg/kg, po treated once daily on days 18 to 22 and […]; format: functional; procedure, shortened: as §2
# Rattus norvegicus [10] = experiment: Toxicity in adjuvant-induced arthritis Lewis Wistar rat model assessed as change in 11 day weight at 0.03 mg/kg, po treated once daily on days 18 to 22 and […]; format: organism-based; parameters: dose 0.03 mg/kg, route oral; settings: in vivo, 264 h; procedure, shortened: as §2
# Rattus norvegicus [11] = experiment: Toxicity in adjuvant-induced arthritis Lewis Wistar rat model assessed as change in 11 day weight at 0.316 mg/kg, po treated once daily on days 18 to 22 and […]; format: organism-based; parameters: dose 0.316 mg/kg, route oral; settings: in vivo, 264 h; procedure, shortened: as §2
# Rattus norvegicus [12] = experiment: Toxicity in adjuvant-induced arthritis Lewis Wistar rat model assessed as change in 11 day weight at 3.16 mg/kg, po treated once daily on days 18 to 22 and […]; format: organism-based; parameters: dose 3.16 mg/kg, route oral; settings: in vivo, 264 h; procedure, shortened: as §2
# Rattus norvegicus [13] = experiment: Antiinflammatory activity against adjuvant-induced arthritis in Lewis Wistar rat assessed as change in 11 day edema volume in adjuvant injected foot at 0.316 mg/kg, po treated once daily on days 18 to 22 and […]; format: functional; procedure, shortened: as §2
# Rattus norvegicus [14] = experiment: Antiinflammatory activity against adjuvant-induced arthritis in Lewis Wistar rat assessed as change in 11 day edema volume in adjuvant injected foot at 3.16 mg/kg, po treated […]; format: functional
# Rattus norvegicus [15] = experiment: Antiinflammatory activity against adjuvant-induced arthritis in Lewis Wistar rat assessed as potency in adjuvant injected foot treated po once daily on days 18 to 22 and 25 to 28 relative to phenylbutazone
# Rattus norvegicus [16] = experiment: Antiinflammatory activity against adjuvant-induced arthritis in Lewis Wistar rat assessed as potency in adjuvant uninjected foot treated po once daily on days 18 to 22 and 25 to 28 relative to phenylbutazone
# Rattus norvegicus [17] = experiment: Antiinflammatory activity against adjuvant-induced arthritis in Lewis Wistar rat assessed as change in 11 day edema volume in adjuvant injected foot at 0.03 mg/kg, po treated once daily on days 18 to 22 and 25 to 28
# Rattus norvegicus [18] = experiment: Antiinflammatory activity in fasted male rat assessed as decrease in carrageenan-induced pleural fluid at 60 mg/kg, po after 5 hrs by Evans blue carrageenan pleural effusion assay relative to control; format: functional; procedure, shortened: as §1
# Rattus norvegicus [19] = experiment: Antiinflammatory activity in fasted male rat assessed as decrease in carrageenan-induced pleural fluid at 300 mg/kg, po after 5 hrs by Evans blue carrageenan pleural effusion assay relative to control; format: functional; procedure, shortened: as §1
# Rattus norvegicus [20] = experiment: Antiinflammatory activity against adjuvant-induced arthritis in Lewis Wistar rat assessed as change in 11 day edema volume in adjuvant injected foot at 0.0031 mg/kg, po treated once daily on days 18 to 22 and […]; format: functional; procedure, shortened: as §2
# Rattus norvegicus [21] = experiment: Antiinflammatory activity against adjuvant-induced arthritis in Lewis Wistar rat assessed as change in 11 day edema volume in adjuvant injected foot at 0.0316 mg/kg, po treated […]; format: functional
# Rattus norvegicus [22] = experiment: Antiinflammatory activity against adjuvant-induced arthritis in Lewis Wistar rat assessed as change in 11 day edema volume in adjuvant uninjected foot at 0.0031 mg/kg, po […]; format: functional
# Rattus norvegicus [23] = experiment: Antiinflammatory activity against adjuvant-induced arthritis in Lewis Wistar rat assessed as change in 11 day edema volume in adjuvant uninjected foot at 0.0316 mg/kg, po treated once daily on days 18 to 22 and […]; format: functional; procedure, shortened: as §2
# Rattus norvegicus [24] = experiment: Toxicity in adjuvant-induced arthritis Lewis Wistar rat model assessed as change in 11 day weight at 0.0031 mg/kg, po treated once daily on days 18 to 22 and 25 to 28; settings: in vivo, 264 h
# Rattus norvegicus [25] = experiment: Toxicity in adjuvant-induced arthritis Lewis Wistar rat model assessed as change in 11 day weight at 0.0316 mg/kg, po treated once daily on days 18 to 22 and 25 to 28; settings: in vivo, 264 h
# Rattus norvegicus [26] = experiment: Antiinflammatory activity in fasted male rat assessed as decrease in carrageenan-induced pleural fluid at 2 mg/kg, po after 5 hrs by Evans blue carrageenan pleural effusion assay relative to control; format: functional; procedure, shortened: as §1
# Rattus norvegicus [27] = experiment: Antiinflammatory activity in fasted male rat assessed as decrease in carrageenan-induced pleural fluid at 20 mg/kg, po after 5 hrs by Evans blue carrageenan pleural effusion assay relative to control; format: functional; procedure, shortened: as §1
# Rattus norvegicus [28] = experiment: Antiinflammatory activity against adjuvant-induced arthritis in Lewis Wistar rat assessed as change in 11 day edema volume in adjuvant uninjected foot at 10 mg/kg, po […]; format: functional
# Rattus norvegicus [29] = experiment: Antiinflammatory activity against adjuvant-induced arthritis in Lewis Wistar rat assessed as change in 11 day edema volume in adjuvant uninjected foot at 31.6 mg/kg, po treated once daily on days 18 to 22 and […]; format: functional; procedure, shortened: as §2
# Rattus norvegicus [30] = experiment: Toxicity in adjuvant-induced arthritis Lewis Wistar rat model assessed as change in 11 day weight at 10 mg/kg, po treated once daily on days 18 to 22 and […]; format: organism-based; parameters: dose 10 mg/kg, route oral; settings: in vivo, 264 h; procedure, shortened: as §2
# Rattus norvegicus [31] = experiment: Antiinflammatory activity against adjuvant-induced arthritis in Lewis Wistar rat assessed as change in 11 day edema volume in adjuvant injected foot at 10 mg/kg, po treated once daily on days 18 to 22 and […]; format: functional; procedure, shortened: as §2
# Rattus norvegicus [32] = experiment: Antiinflammatory activity against adjuvant-induced arthritis in Lewis Wistar rat assessed as change in 11 day edema volume in adjuvant injected foot at 31.6 mg/kg, po treated […]; format: functional
# Rattus norvegicus [33] = experiment: Toxicity in adjuvant-induced arthritis Lewis Wistar rat model assessed as change in 11 day weight at 31.6 mg/kg, po treated once daily on days 18 to 22 and 25 to 28; settings: in vivo, 264 h
structure (smiles),measurement,setting,value
O=C(c1ccccc1)c1cccc2c1NCC2,inhibition in vivo at 10 mg/kg,Rattus norvegicus [1],14.5%
same,inhibition in vivo at 50 mg/kg,Rattus norvegicus [2],35.5%
O=C(O)c1cccc2c1NCC2,inhibition in vivo at 100 mg/kg,Rattus norvegicus [3],12.6%
O=C1Nc2c(cccc2C(=O)c2ccccc2)C1=O,inhibition in vivo at 316 mg/kg,Rattus norvegicus [4],18.4%
O=C(c1ccccc1)c1cccc2cc[nH]c12,Drug recovery,Liver microsome,16%
O=C(c1cccc2c1NCC2)[14c]1[14cH][14cH][14cH][14cH][14cH]1,Drug recovery,Liver microsome,49%
CCOC(=O)Cc1cccc(C(=O)c2ccccc2)c1N,inhibition in vivo at 0.8 mg/kg,Rattus norvegicus [5],26.9%
same,inhibition in vivo at 4 mg/kg,Rattus norvegicus [6],37.3%
same,Activity,Rattus norvegicus [7],0.6 mL
same,Activity,Rattus norvegicus [8],0.1 mL
same,Activity,Rattus norvegicus [9],-0.1 mL
same,Activity,Rattus norvegicus [10],11 g
same,Activity,Rattus norvegicus [11],10 g
same,Activity,Rattus norvegicus [12],13 g
same,Activity,Rattus norvegicus [13],-0.1 mL
same,Activity,Rattus norvegicus [14],-0.6 mL
same,fold change (FC),Rattus norvegicus [15],10.9
same,fold change (FC),Rattus norvegicus [16],5.1
same,Activity,Rattus norvegicus [17],0.4 mL
O=C1Cc2cccc(C(=O)c3ccccc3)c2N1,inhibition in vivo at 60 mg/kg,Rattus norvegicus [18],11.1%
same,inhibition in vivo at 300 mg/kg,Rattus norvegicus [19],17.5%
Nc1c(CC(=O)[O-])cccc1C(=O)c1ccccc1.[Na+] [AMFENAC SODIUM],inhibition (INH),Rattus norvegicus [5],11.1%
same,inhibition (INH),Rattus norvegicus [6],33.3%
same,Activity,Rattus norvegicus [20],0.2 mL
same,Activity,Rattus norvegicus [21],0.2 mL
same,Activity,Rattus norvegicus [8],-0.2 mL
same,Activity,Rattus norvegicus [22],0.6 mL
same,Activity,Rattus norvegicus [23],0.4 mL
same,Activity,Rattus norvegicus [11],3 g
same,Activity,Rattus norvegicus [13],-0.3 mL
same,Activity,Rattus norvegicus [24],12 g
same,Activity,Rattus norvegicus [25],6 g
same,fold change (FC),Rattus norvegicus [15],14.2
same,fold change (FC),Rattus norvegicus [16],23.9
Nc1c(CC(=O)O)cccc1C(=O)c1ccccc1 [AMFENAC],inhibition in vivo at 0.8 mg/kg,Rattus norvegicus [5],10.3%
same,inhibition in vivo at 4 mg/kg,Rattus norvegicus [6],33.8%
CC(=O)Oc1ccccc1C(=O)O [ASPIRIN],inhibition in vivo at 316 mg/kg,Rattus norvegicus [4],31.6%
CCCCC1C(=O)N(c2ccccc2)N(c2ccccc2)C1=O [PHENYLBUTAZONE],inhibition in vivo at 10 mg/kg,Rattus norvegicus [1],10.5%
same,inhibition in vivo at 50 mg/kg,Rattus norvegicus [2],24.2%
same,inhibition in vivo at 2 mg/kg,Rattus norvegicus [26],0%
same,inhibition in vivo at 20 mg/kg,Rattus norvegicus [27],19.4%
same,inhibition in vivo at 100 mg/kg,Rattus norvegicus [3],31%
same,Activity,Rattus norvegicus [8],0.4 mL
same,Activity,Rattus norvegicus [9],0 mL
same,Activity,Rattus norvegicus [28],-0.2 mL
same,Activity,Rattus norvegicus [29],-0.4 mL
same,Activity,Rattus norvegicus [11],8 g
same,Activity,Rattus norvegicus [12],8 g
same,Activity,Rattus norvegicus [30],20 g
same,Activity,Rattus norvegicus [13],0.4 mL
same,Activity,Rattus norvegicus [14],-0.3 mL
same,Activity,Rattus norvegicus [31],-0.5 mL
same,Activity,Rattus norvegicus [32],-0.9 mL
same,Activity,Rattus norvegicus [33],26 g

# Reference: ChEMBL document CHEMBL3243991, “Antiinflammatory agents. 1. Synthesis and antiinflammatory activity of 2-amino-3-benzoylphenylacetic acid” (J Med Chem, 1979)
